# According to ChEMBL document CHEMBL1275427, “Antimicrobial susceptibilities of geographically diverse clinical human isolates of Leptospira” (2008):
# Assays:
# Type in all cases: functional
# [1] = Antimicrobial activity against Leptospira interrogans serovar Pyrogenes isolate 5 by broth microdilution method
# Procedure, shortened: (§1)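 Strains grown 7 days in EMJH medium at 30°C; inoculum counted by Petroff-Hausser chamber under dark-field microscopy and added at 2 × 10^6 organisms/ml. Twofold serial dilutions in EMJH, final 32.0 to 0.016 μg/ml (units/ml for penicillin), 96-well round-bottom plates, 30°C. alamarBlue added day 3; colour read day 5. MIC is lowest concentration without blue-to-pink change. Triplicate runs, median reported; L. interrogans Icterohaemorrhagiae quality control.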
# [2] = test system: Leptospira weilii; assay: Antimicrobial activity against Leptospira weilii isolate 8 by broth microdilution method; procedure, shortened: as §1
# [3] = Antimicrobial activity against Leptospira interrogans serovar Icterohaemorrhagiae isolate 10 by broth microdilution method; procedure, shortened: as §1
# [4] = Antimicrobial activity against Leptospira interrogans serovar Icterohaemorrhagiae isolate 3 by broth microdilution method; procedure, shortened: as §1
# [5] = Antimicrobial activity against Leptospira interrogans serovar Icterohaemorrhagiae isolate 9 by broth microdilution method; procedure, shortened: as §1
# [6] = Antimicrobial activity against Leptospira interrogans serovar Grippotyphosa isolate 2 by broth microdilution method
# Procedure, shortened: (§2)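 Serial twofold dilutions in EMJH medium, final 32.0 to 0.016 μg/ml (units/ml for penicillin). Inoculum from 7-day EMJH cultures grown at 30°C, counted by Petroff-Hausser chamber under dark-field microscopy, added at 2 × 10^6 organisms/ml. Plates incubated at 30°C; alamarBlue added on day 3 and colour read on day 5. MIC is the lowest concentration without blue-to-pink change; median of triplicate runs.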
# [7] = Antimicrobial activity against Leptospira interrogans serovar Pomona isolate 12 by broth microdilution method; procedure, shortened: as §1
# [8] = test system: Leptospira kirschneri serovar Grippotyphosa; assay: Antimicrobial activity against Leptospira kirschneri serovar Grippotyphosa isolate 13 by broth microdilution method; procedure, shortened: as §2
# [9] = Antimicrobial activity against Leptospira interrogans serovar Canicola isolate 11 by broth microdilution method; procedure, shortened: as §1
# [10] = Antimicrobial activity against Leptospira interrogans serovar Pomona isolate 4 by broth microdilution method; procedure, shortened: as §1
# [11] = Antimicrobial activity against Leptospira interrogans serovar Bataviae isolate 1 by broth microdilution method; procedure, shortened: as §1
# [12] = test system: Leptospira weilii; assay: Antimicrobial activity against Leptospira weilii isolate 6 by broth microdilution method; procedure, shortened: as §1
# [13] = Antimicrobial activity against Leptospira interrogans isolate 7 by broth microdilution method; procedure, shortened: as §2
# [14] = Leptospira interrogans, isolate 5, read-out: MIC
# [15] = Leptospira weilii, isolate 8, read-out: MIC
# [16] = Leptospira interrogans, isolate 10, read-out: MIC
# [17] = Leptospira interrogans, isolate 3, read-out: MIC
# [18] = Leptospira interrogans, isolate 9, read-out: MIC
# [19] = Leptospira interrogans, isolate 12, read-out: MIC
# [20] = Leptospira kirschneri, isolate 13, read-out: MIC
# [21] = Leptospira interrogans, isolate 11, read-out: MIC
# [22] = Leptospira interrogans, isolate 4, read-out: MIC
# [23] = Leptospira interrogans, isolate 1, read-out: MIC
# [24] = Leptospira weilii, isolate 6, read-out: MIC
# [25] = Leptospira interrogans, isolate 7, read-out: MIC
structure (smiles),measurement,setting,value
O=C(O)c1cn(C2CC2)c2cc(N3CCNCC3)c(F)cc2c1=O [CIPROFLOXACIN],MIC,[1]; [14],0.125 µg/mL
same,MIC,[2]; [15],0.125 µg/mL
same,MIC,[3]; [16],0.125 µg/mL
same,MIC,[4]; [17],0.125 µg/mL
same,MIC,[5]; [18],0.125 µg/mL
same,MIC,[6],0.125 µg/mL
same,MIC,[7]; [19],0.06 µg/mL
same,MIC,[8]; [20],0.03 µg/mL
same,MIC,[9]; [21],0.06 µg/mL
same,MIC,[10]; [22],0.25 µg/mL
same,MIC,[11]; [23],0.125 µg/mL
same,MIC,[12]; [24],0.125 µg/mL
same,MIC,[13]; [25],0.125 µg/mL
COc1c(N2C[C@@H]3CCCN[C@@H]3C2)c(F)cc2c(=O)c(C(=O)O)cn(C3CC3)c12 [MOXIFLOXACIN],MIC,[1]; [14],0.06 µg/mL
same,MIC,[2]; [15],0.125 µg/mL
same,MIC,[3]; [16],0.125 µg/mL
same,MIC,[4]; [17],0.06 µg/mL
same,MIC,[5]; [18],0.125 µg/mL
same,MIC,[6],0.06 µg/mL
same,MIC,[7]; [19],< 0.016 µg/mL
same,MIC,[8]; [20],0.03 µg/mL
same,MIC,[9]; [21],0.03 µg/mL
same,MIC,[10]; [22],0.125 µg/mL
same,MIC,[11]; [23],0.06 µg/mL
same,MIC,[12]; [24],0.06 µg/mL
same,MIC,[13]; [25],0.06 µg/mL
CN(C)[C@@H]1C(O)=C(C(N)=O)C(=O)[C@@]2(O)C(O)=C3C(=O)c4c(O)cccc4[C@@](C)(O)[C@H]3C[C@@H]12 [TETRACYCLINE],MIC,[1]; [14],4 µg/mL
same,MIC,[2]; [15],0.5 µg/mL
same,MIC,[3]; [16],0.5 µg/mL
same,MIC,[4]; [17],4 µg/mL
same,MIC,[5]; [18],1 µg/mL
same,MIC,[6],1 µg/mL
same,MIC,[7]; [19],0.125 µg/mL
same,MIC,[8]; [20],< 0.016 µg/mL
same,MIC,[9]; [21],0.125 µg/mL
same,MIC,[10]; [22],2 µg/mL
same,MIC,[11]; [23],1 µg/mL
same,MIC,[12]; [24],1 µg/mL
same,MIC,[13]; [25],1 µg/mL
CC1(C)S[C@@H]2[C@H](NC(=O)[C@H](N)c3ccccc3)C(=O)N2[C@H]1C(=O)O [AMPICILLIN],MIC,[1]; [14],< 0.016 µg/mL
same,MIC,[2]; [15],< 0.016 µg/mL
same,MIC,[3]; [16],< 0.016 µg/mL
same,MIC,[4]; [17],< 0.016 µg/mL
same,MIC,[5]; [18],< 0.016 µg/mL
same,MIC,[6],< 0.016 µg/mL
same,MIC,[7]; [19],< 0.016 µg/mL
same,MIC,[8]; [20],< 0.016 µg/mL
same,MIC,[9]; [21],< 0.016 µg/mL
same,MIC,[10]; [22],< 0.016 µg/mL
same,MIC,[11]; [23],< 0.016 µg/mL
same,MIC,[12]; [24],< 0.016 µg/mL
same,MIC,[13]; [25],< 0.016 µg/mL
CO/N=C(\C(=O)N[C@@H]1C(=O)N2C(C(=O)[O-])=C(C[N+]3(C)CCCC3)CS[C@H]12)c1csc(N)n1 [CEFEPIME],MIC,[1]; [14],< 0.016 µg/mL
same,MIC,[2]; [15],< 0.016 µg/mL
same,MIC,[3]; [16],< 0.016 µg/mL
same,MIC,[4]; [17],< 0.016 µg/mL
same,MIC,[5]; [18],< 0.016 µg/mL
same,MIC,[6],< 0.016 µg/mL
same,MIC,[7]; [19],< 0.016 µg/mL
same,MIC,[8]; [20],< 0.016 µg/mL
same,MIC,[9]; [21],< 0.016 µg/mL
same,MIC,[10]; [22],< 0.016 µg/mL
same,MIC,[11]; [23],< 0.016 µg/mL
same,MIC,[12]; [24],< 0.016 µg/mL
same,MIC,[13]; [25],< 0.016 µg/mL
CC[C@H]1OC(=O)[C@H](C)[C@@H](O[C@H]2C[C@@](C)(OC)[C@@H](O)[C@H](C)O2)[C@H](C)[C@@H](O[C@@H]2O[C@H](C)C[C@H](N(C)C)[C@H]2O)[C@](C)(O)C[C@@H](C)CN(C)[C@H](C)[C@@H](O)[C@]1(C)O [AZITHROMYCIN],MIC,[1]; [14],< 0.016 µg/mL
same,MIC,[2]; [15],< 0.016 µg/mL
same,MIC,[3]; [16],< 0.016 µg/mL
same,MIC,[4]; [17],< 0.016 µg/mL
same,MIC,[5]; [18],< 0.016 µg/mL
same,MIC,[6],< 0.016 µg/mL
same,MIC,[7]; [19],< 0.016 µg/mL
same,MIC,[8]; [20],< 0.016 µg/mL
same,MIC,[9]; [21],< 0.016 µg/mL
same,MIC,[10]; [22],< 0.016 µg/mL
same,MIC,[11]; [23],< 0.016 µg/mL
same,MIC,[12]; [24],< 0.016 µg/mL
same,MIC,[13]; [25],< 0.016 µg/mL
CC1(C)S[C@@H]2[C@H](NC(=O)Cc3ccccc3)C(=O)N2[C@H]1C(=O)O [PENICILLIN G],MIC,[1],<0.016 U/ml
same,MIC,[2],0.06 U/ml
same,MIC,[3],<0.016 U/ml
same,MIC,[4],<0.016 U/ml
same,MIC,[5],<0.016 U/ml
same,MIC,[7],0.06 U/ml
same,MIC,[8],0.125 U/ml
same,MIC,[9],0.25 U/ml
same,MIC,[10],0.06 U/ml
same,MIC,[11],<0.016 U/ml
same,MIC,[12],0.03 U/ml
same,MIC,[13],0.06 U/ml
C[C@H]1COc2c(N3CCN(C)CC3)c(F)cc3c(=O)c(C(=O)O)cn1c23.C[C@H]1COc2c(N3CCN(C)CC3)c(F)cc3c(=O)c(C(=O)O)cn1c23.O [LEVOFLOXACIN],MIC,[1]; [14],0.06 µg/mL
same,MIC,[2]; [15],0.125 µg/mL
same,MIC,[3]; [16],0.125 µg/mL
same,MIC,[4]; [17],0.06 µg/mL
same,MIC,[5]; [18],0.125 µg/mL
same,MIC,[6],0.06 µg/mL
same,MIC,[7]; [19],< 0.016 µg/mL
same,MIC,[8]; [20],< 0.016 µg/mL
same,MIC,[9]; [21],0.03 µg/mL
same,MIC,[10]; [22],0.125 µg/mL
same,MIC,[11]; [23],0.06 µg/mL
same,MIC,[12]; [24],0.06 µg/mL
same,MIC,[13]; [25],0.06 µg/mL
CO/N=C(\C(=O)N[C@@H]1C(=O)N2C(C(=O)O)=C(COC(C)=O)CS[C@H]12)c1csc(N)n1 [CEFOTAXIME],MIC,[1]; [14],< 0.016 µg/mL
same,MIC,[2]; [15],0.03 µg/mL
same,MIC,[3]; [16],< 0.016 µg/mL
same,MIC,[4]; [17],< 0.016 µg/mL
same,MIC,[5]; [18],< 0.016 µg/mL
same,MIC,[6],0.03 µg/mL
same,MIC,[7]; [19],< 0.016 µg/mL
same,MIC,[8]; [20],< 0.016 µg/mL
same,MIC,[9]; [21],< 0.016 µg/mL
same,MIC,[10]; [22],< 0.016 µg/mL
same,MIC,[11]; [23],< 0.016 µg/mL
same,MIC,[12]; [24],0.03 µg/mL
same,MIC,[13]; [25],0.03 µg/mL
C[C@H]1c2cccc(O)c2C(=O)C2=C(O)[C@]3(O)C(=O)C(C(N)=O)=C(O)[C@@H](N(C)C)[C@@H]3[C@@H](O)[C@@H]21.O [DOXYCYCLINE],MIC,[1]; [14],1 µg/mL
same,MIC,[2]; [15],0.5 µg/mL
same,MIC,[3]; [16],0.5 µg/mL
same,MIC,[4]; [17],2 µg/mL
same,MIC,[5]; [18],0.25 µg/mL
same,MIC,[6],1 µg/mL
same,MIC,[7]; [19],0.06 µg/mL
same,MIC,[8]; [20],< 0.016 µg/mL
same,MIC,[9]; [21],0.06 µg/mL
same,MIC,[10]; [22],2 µg/mL
same,MIC,[11]; [23],1 µg/mL
same,MIC,[12]; [24],0.5 µg/mL
same,MIC,[13]; [25],0.25 µg/mL
CC[C@H]1OC(=O)[C@H](C)[C@@H](O[C@H]2C[C@@](C)(OC)[C@@H](O)[C@H](C)O2)[C@H](C)[C@@H](O[C@@H]2O[C@H](C)C[C@H](N(C)C)[C@H]2O)[C@](C)(OC)C[C@@H](C)C(=O)[C@H](C)[C@@H](O)[C@]1(C)O [CLARITHROMYCIN],MIC,[1]; [14],< 0.016 µg/mL
same,MIC,[2]; [15],< 0.016 µg/mL
same,MIC,[3]; [16],< 0.016 µg/mL
same,MIC,[4]; [17],< 0.016 µg/mL
same,MIC,[5]; [18],< 0.016 µg/mL
same,MIC,[6],< 0.016 µg/mL
same,MIC,[7]; [19],< 0.016 µg/mL
same,MIC,[8]; [20],< 0.016 µg/mL
same,MIC,[9]; [21],< 0.016 µg/mL
same,MIC,[10]; [22],< 0.016 µg/mL
same,MIC,[11]; [23],< 0.016 µg/mL
same,MIC,[12]; [24],< 0.016 µg/mL
same,MIC,[13]; [25],< 0.016 µg/mL
CO/N=C(\C(=O)N[C@@H]1C(=O)N2C(C(=O)O)=C(CSc3nc(=O)c(O)nn3C)CS[C@H]12)c1csc(N)n1 [CEFTRIAXONE],MIC,[1]; [14],< 0.016 µg/mL
same,MIC,[2]; [15],0.03 µg/mL
same,MIC,[3]; [16],< 0.016 µg/mL
same,MIC,[4]; [17],< 0.016 µg/mL
same,MIC,[5]; [18],< 0.016 µg/mL
same,MIC,[6],0.06 µg/mL
same,MIC,[7]; [19],< 0.016 µg/mL
same,MIC,[8]; [20],< 0.016 µg/mL
same,MIC,[9]; [21],0.03 µg/mL
same,MIC,[10]; [22],0.06 µg/mL
same,MIC,[11]; [23],0.03 µg/mL
same,MIC,[12]; [24],0.06 µg/mL
same,MIC,[13]; [25],0.06 µg/mL
